Only some compounds are listed: those with a hit (about 1.2% of all), similar ones and a draw of the others.
PREPL inhibitor: human PREPL enzyme inhibition; Q4J6C6; AID 2751; inhibition, % at 5.96 µM; recombinant PREPL, fluorescence polarization activity-based probe; 0.68% of 320,000 active;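 note: 0% = enzyme with DMSO and 100% = wells lacking enzyme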
IDE cell activ: boosts human insulin-degrading enzyme activity in HEK cells | FAbeta-B cleavage, fluorescence polarization; 0% vehicle, 100% cell-free pure enzyme wells | activation, % at 5.96 µM | 0.073% of 340,000 active | AID 493087;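 active = activation above the mean of all tested compounds plus 3 SD, set per screening campaign, cut at about 17% in these data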
ARFGAP1 inhibitor: inhibitors of rat ARFGAP1. Arfgap1-stimulated ARF1 GTP hydrolysis, GDP FP detection. inhibition, % at 16.5 µM. 0.26% of 360,000 active. Q62848;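 active = inhibition above a per-plate limit, mean inhibition of low control wells plus 3 SD, cut at about 25% in these data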;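 note: 0% = DMSO wells with enzyme and 100% = wells lacking Arfgap1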
Target sequence (Q62848 1-136 limits assumed): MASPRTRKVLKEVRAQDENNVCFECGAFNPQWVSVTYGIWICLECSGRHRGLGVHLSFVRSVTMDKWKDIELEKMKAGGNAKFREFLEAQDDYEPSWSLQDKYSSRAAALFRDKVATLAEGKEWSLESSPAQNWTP
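system = rat Arfgap1 catalytic domain, aa 1-136 | technique = FP, GDP Alexa 633 tracer displaced from anti-GDP antibody, 620/688 nm | compound = one concentration, 16.5 µM, DMSO 1.26% | medium = HEPES-based buffer, pH 7.5 | timing = compound-enzyme preincubation 20 min, reaction 120 min, detection 60 min, 25 °C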
ASAP1 inh: inhibitors of human ASAP1 ArfGAP activity | ASAP1-stimulated ARF1 GTP hydrolysis, GDP FP detection | inhibition, % at 16.5 µM | 0.19% of 360,000 active; in the data active = inhibition above about 25%;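 note: 0% = vehicle with enzyme and substrate and 100% = no enzyme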
Target sequence (Q9ULH1 325-724 limits assumed): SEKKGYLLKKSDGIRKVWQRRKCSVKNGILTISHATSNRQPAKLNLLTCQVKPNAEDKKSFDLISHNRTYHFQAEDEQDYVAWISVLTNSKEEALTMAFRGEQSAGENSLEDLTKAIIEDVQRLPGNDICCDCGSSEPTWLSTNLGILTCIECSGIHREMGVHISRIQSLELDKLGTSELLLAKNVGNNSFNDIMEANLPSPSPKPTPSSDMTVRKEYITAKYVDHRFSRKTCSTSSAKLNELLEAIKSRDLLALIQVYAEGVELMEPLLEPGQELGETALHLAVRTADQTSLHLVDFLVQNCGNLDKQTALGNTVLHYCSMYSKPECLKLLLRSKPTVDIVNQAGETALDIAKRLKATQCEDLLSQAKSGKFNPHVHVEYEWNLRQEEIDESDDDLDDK
IDE inh: inhibits human insulin-degrading enzyme in HEK cells. P14735. 0.41% of 320,000 active. inhibition, % at 5.59 µM. AID 434962. FAbetaB cleavage, fluorescence polarization;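 active = percent inhibition above the average of all tested compounds plus 3 SD, set per screening campaign, cut at about 16% in these data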;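 note: IDE supplied by intact live HEK cells; FP after avidin binding of uncleaved biotin substrate so inhibition keeps polarization high; 0% = DMSO wells and 100% = 60 µM reference IDE inhibitor Ii1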
PREPL confirm: human PREPL inhibition, confirmation; shares compounds with PREPL inhibitor; recombinant PREPL, fluorescence polarization activity probe; inhibition, % at 5.96 µM; 67% of 2,000 active; AID 2803;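 note: 0% = protein with DMSO and 100% = wells lacking protein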
An asterisk follows results filed as active; nt = no result shown. Cut-off read from the data, not from the text of the source, unless noted: active = inhibition above about 43%; inactive = the rest.

SMILES	PREPL inhibitor	IDE cell activ	ARFGAP1 inhibitor	ASAP1 inh	IDE inh	PREPL confirm
C=CC[n+]1c(-c2ccc(Cl)cc2Cl)csc1Nc1ccc(NC(C)=O)cc1	59*	2	2	-1	5	63*
COc1ccc(CN2CCNC(=O)C2CC(=O)N(C)Cc2ccon2)c(F)c1 (configuration not stated)	0	4	2	-18	-2	nt
O=C(COC(=O)CCc1c[nH]c2ccccc12)Nc1cc([N+](=O)[O-])ccc1Cl	46*	5	11	5	3	43
COc1ccc(Cn2c(C)nc3c(c2=O)c2nc4ccccc4nc2n3Cc2ccco2)cc1	nt	-3	-30	-2	nt	nt
COc1ccc2c(c1)CC1c3c(cc4c(c3-2)OCO4)CC[N+]1(C)[O-] (configuration not stated)	55*	2	-4	10	3	20
Cc1ccc(S(=O)(=O)NCC2CCC(C(=O)NC3CCCCC3)CC2)cc1 (configuration not stated)	5	0	4	-10	-1	nt
Cn1nc(C(C)(C)C)cc1NC(=O)C1(C)CCN1C(=O)C1(c2ccccc2)CCCC1 (configuration not stated)	nt	nt	-6	7	nt	nt
CN1/C(=C/C=C(/C#N)C(N)=O)C(C)(C)c2ccccc21	3	-3	-2	-2	3	nt
Cc1ccc(C(=O)CNc2cc(C)ccc2C)cc1	11	3	11	10	2	nt
O=C1OC[C@H]2CCCN2C(=O)[C@@H](CC(=O)N(CCO)Cc2ccccc2)C/C=C\C[C@H]1Cc1ccc(F)cc1	54*	2	2	-3	0	45*
CCC(C)C(=O)Nc1nc(C)c(-c2csc(Nc3cc(OC)ccc3OC)n2)s1 (configuration not stated)	6	-2	11	2	-4	nt
O=C(Cc1ccccc1)Nc1ccc(N2CCCC2)cc1	60*	7	12	9	-3	15
N#C/C(=C\Nc1ccccc1O)c1nc2ccccc2o1	48*	6	-18	7	5	36
C=C1c2cccc(O)c2C(O)=C2C(=O)[C@]3(O)C(O)=C(C(N)=O)C(=O)[C@@H](N(C)C)[C@@H]3[C@@H](O)[C@H]12	80*	6	-12	-3	2	24
Cc1ccc(Cl)cc1NC(=O)C[n+]1ccc(Cc2ccc([N+](=O)[O-])cc2)cc1	67*	7	-6	9	-4	6
Cc1cc2cc(CNC(=O)c3ccc(Br)o3)ccc2[nH]1	53*	-3	-7	-4	5	24
CCCNC(=O)COc1coc(CN2CCN(c3ccc(F)cc3)CC2)cc1=O	12	1	-12	4	2	nt
c1ccc(-c2nc3ccccn3c2NC2CCCC2)nc1	63*	nt	-2	0	0	65*
O=C(C[C@H]1C/C=C\CC[C@H](Cc2ccc(F)cc2)C(=O)OC[C@H]2CCCN2C1=O)N[C@H](CO)Cc1ccccc1	34	1	11	10	-2	nt
CC(=O)c1ccc(N2CCN(C(=S)Nc3ccccc3)CC2)cc1	-2	-2	14	7	4	nt
CCOC(=O)c1ccc(Nc2nc(C)nc3c2nnn3Cc2ccccc2)cc1	-26	-4	2	-7	2	nt
COc1ccc(C(C(=O)NC2CCCC2)n2c(CSCCOc3ccccc3)nc3ccccc32)cc1 (configuration not stated)	nt	nt	5	-12	nt	nt
O=C(c1ccccc1)c1ccc2nc(-c3ccco3)c(-c3ccco3)nc2c1	62*	0	-8	-2	-2	51*
N#C/C(=C\c1ccc(OC(=O)c2cccs2)cc1)c1nc2ccccc2[nH]1	55*	-7	8	3	6	12
C[C@@H]1CN([C@H](C)CO)C(=O)c2cc(Br)cnc2O[C@@H]1CN(C)C(=O)c1cccc(F)c1	nt	nt	4	-5	nt	nt
SMILES	PREPL inhibitor	IDE cell activ	ARFGAP1 inhibitor	ASAP1 inh	IDE inh	PREPL confirm
C(=N\Nc1ncnc2ccccc12)/c1ccccc1	45*	0	5	7	3	21
CC(=O)N1CCN(c2ccc(NCc3ccc(C)cc3)cc2)CC1	74*	3	-5	-1	3	46*
Cc1nc(N/C(N)=N/S(=O)(=O)c2ccccc2)nc2ccccc12	-9	3	10	1	-3	nt
CC(=O)N1CCN(c2ccc(NCc3ccc(-c4cccc(Cl)c4)o3)cc2)CC1	55*	-3	nt	nt	3	68*
Cc1nn(CCCC(=O)Nc2cc(Oc3ccccc3)cc([N+](=O)[O-])c2)c(C)c1[N+](=O)[O-]	9	9	15	7	-9	nt
O=C(N/N=C1\C/C(=N\NC(=O)c2ccncc2)c2ccccc21)c1ccncc1	46*	4	4	10	3	10
Cc1ccccc1OCc1nnc(SCC(=O)Nc2ccc(N3CCOCC3)c(Cl)c2)n1C	51*	3	-2	16	0	58*
C=CCn1c(SCc2ccccc2Cl)nnc1-c1sc2nc(C)cc(C)c2c1N	47*	8	12	4	-2	42
S=C(NCc1cccnc1)Nc1cccc(Cl)c1	9	4	-1	-1	2	nt
C[C@H](CO)N1C[C@H](C)[C@H](CN(C)C(=O)Nc2cccc(F)c2)Oc2cc(Br)ccc2S1(=O)=O	nt	nt	4	16	nt	nt
N#Cc1c(Nc2ccccc2)sc(C(=O)c2ccccc2)c1N	46*	7	4	-2	9	42
O=C(Nc1cccc(-c2cnc3ccccc3n2)c1)c1ccccc1	-13	1	7	4	0	nt
COc1ccc(-c2cnnc(N/N=C/c3ccc(O)c(O)c3)n2)cc1	73*	0	-12	-10	7	37
CSc1ncccc1C(=O)Nc1ccc2c(c1)OCCO2	20	4	-12	9	3	nt

High-throughput results: PubChem BioAssay, The Scripps Research Institute Molecular Screening Center
